M1 ag: M1 muscarinic receptor agonism. CHO-M1 cells, Fluo-4 calcium fluorescence, agonist mode; active compounds read high. actives 3% (n = 64,000). AID 626. B-score at 10 µM;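 active = fluorescence rise, raw or as B-score row- and column-corrected plate score, outside the 99.7% band of its plate's samples, either direction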
S1P3 ag: S1P3 (human) receptor agonism; activation, % at 4.5 µM; S1P3 NFAT-BLA reporter cells, FRET ratio; relative to 1 µM S1P, basal subtracted; actives 0.1% (n = 60,000); AID 373;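 active = activation above the screen-wide mean plus 3 SD, cut at about 4.5% in these data, passing the limit was not always enough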
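material = human S1P3 NFAT-BLA reporter CHO cells | schedule = 4 h compound at 37 °C, 2 h substrate at RT | measured by = fluorescent BLA substrate, ex 405 nm, em 460/535 nm ratio | controls = 1 µM S1P reference | replication = primary once, confirmation triplicate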
S1P1 ag pot: agonists and agonism potentiators of human S1P1 receptor | actives 0.57% (n = 56,000) | activation, % at 9.5 µM | S1P1 CRE-bla cells, forskolin, beta-lactamase FRET, potentiator mode; S1P1 agonist co-added at EC20, 2 nM; 100% = saturating reference agonist, 0% = basal | P21453;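 active = activation above a cutoff set at the mean activation of all tested compounds plus 3 SD, cut at about 54% in these data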;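 also: forskolin at 4 µM as EC80 and the EC20 agonist is SEW2871; 100% = SEW2871 at its EC100 plus forskolin at EC80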
M1 antagonist: M1 muscarinic receptor (rat) antagonism; P08482; CHO-M1 cells, Fluo-4 calcium, ACh EC80 antagonist mode; active compounds read low; B-score at 10 µM; actives 3.4% (n = 64,000); AID 628;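 active = calcium fluorescence response, raw or row-and-column corrected B-score, differing from the plate sample mean either way at a set confidence level, mostly lower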
Jurkat viability: cytotoxic compounds reducing Jurkat cell viability | Jurkat E6.1 viability, ATP luminescence, 48 h | inhibition, % at 4 µM | actives 1.2% (n = 56,000);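 active = inhibition above the mean inhibition of all tested compounds plus 3 SD, cut at about 28% in these data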
JNK3 blocker: blocks human JNK3 kinase activity; P53779; purified JNK3 kinase activity, HTS; AID 746; actives 0.61% (n = 60,000); inhibition, % at 8 µM; in the data active = inhibition above about 17%;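 also: 0% = DMSO and 100% = reference inhibitor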
M1 agonist conf: rat M1 muscarinic agonism, confirmation | shares compounds with M1 ag | CHO-M1 cells, Fluo-4 calcium fluorescence, agonist mode; actives lie on both sides | fluorescence change (max-min) at 10 µM | actives 19% (n = 1,700);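 active = fluorescence change differs from the solvent-only DMSO control mean at a set confidence level in both duplicate runs; inconclusive = differs from solvent-only control mean in just one of two runs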;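 also: an EC20 dose of acetylcholine follows compound addition during the same imaging run; raw fluorescence intensity difference in instrument units with no normalization to controls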
M4 agonist ctr: counter-screen for M1 agonists: activity at rat M4 receptor; actives 9% (n = 1,700); CHO M4/Gqi5 cells, Fluo-4 calcium fluorescence, agonist mode; actives lie on both sides; fluorescence change (max-min) at 10 µM; AID 1741; shares compounds with M1 ag;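 active = fluorescence change differing from the plate's solvent-only control wells at 99.7% confidence in both duplicates, whether higher or lower; inconclusive = differs from solvent controls in only one of two duplicates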
Target sequence (P08485 whole entry, looked up): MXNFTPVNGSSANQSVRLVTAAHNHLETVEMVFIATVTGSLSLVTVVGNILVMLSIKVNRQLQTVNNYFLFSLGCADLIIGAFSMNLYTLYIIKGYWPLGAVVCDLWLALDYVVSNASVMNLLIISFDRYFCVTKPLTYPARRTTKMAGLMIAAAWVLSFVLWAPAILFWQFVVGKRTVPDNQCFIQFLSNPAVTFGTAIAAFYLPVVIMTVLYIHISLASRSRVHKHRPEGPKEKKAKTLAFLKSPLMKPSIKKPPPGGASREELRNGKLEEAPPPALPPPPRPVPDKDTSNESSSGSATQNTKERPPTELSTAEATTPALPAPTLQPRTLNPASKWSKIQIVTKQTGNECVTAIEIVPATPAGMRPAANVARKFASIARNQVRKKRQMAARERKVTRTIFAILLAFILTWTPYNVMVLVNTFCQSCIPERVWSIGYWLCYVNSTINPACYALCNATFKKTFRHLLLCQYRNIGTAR
An asterisk follows results filed as active; u = inconclusive; x = not tested or not shown. This is a sample that favours compounds with a hit; in the whole collection about 7.4% have one here.

SMILES | M1 ag | S1P3 ag | S1P1 ag pot | M1 antagonist | Jurkat viability | JNK3 blocker | M1 agonist conf | M4 agonist ctr
O=C(CS(=O)(=O)c1c[nH]c2ccccc12)Nc1ccc2c(c1)OCCO2 | 3.2* | x | x | 0.052 | x | x | -11 | -41
CCOc1cccc(C2C(C(=O)c3ccc(C)o3)=C(O)C(=O)N2c2nccs2)c1 (stereo not drawn) | 55* | x | x | 0.27 | x | x | 822* | 125*
CC(C)N1CCc2c(sc(NC(=O)c3ccc(S(=O)(=O)N4CCOCC4)cc3)c2C(N)=O)C1 | 8.9* | 0 | -35 | -0.21 | 3 | -12 | 13 | 3.8
CCn1c(SCC(=O)Nc2ccccc2N2CCCCC2)nc2c1c(=O)n(C)c(=O)n2C | 2* | -1 | -78 | -1.3 | -4 | -2 | -17 | -13
CC(C)[C@H](NC(=O)[C@@H]1CSCN1C(=O)OC(C)(C)C)C(=O)NCC1CCC(C(=O)O)CC1 (stereo partly drawn) | 1.8* | 0 | 5 | 1 | -10 | -2 | -4.4 | u
O=C(C1CCN(S(=O)(=O)c2cccc3cccnc23)CC1)N1CC=C(c2ccccc2)CC1 | 4.5* | -1 | 31 | -2 | 6 | -3 | x | x
CCNc1cccc2c1C(=O)N(C)C2=O | 179* | 0 | -8 | -0.69 | -7 | -2 | 928* | 935*
Cc1ccc(-c2cc(C(F)F)nc(N3CCC(C)CC3)n2)cc1 | 4.2* | x | x | 0.71 | x | x | 3.3 | -8.7
Cc1onc(-c2ccccc2Cl)c1C(=O)Nc1ccc(-c2cn3cccnc3n2)cc1 | 4.4* | x | x | 0.42 | x | x | -7.3 | -9.8
Cc1ccc(-c2nc(-c3ccccc3)no2)c(Cl)c1 | 0.042 | -1 | 6 | 0.017 | -2 | -3 | x | x
CCOC(=O)c1cc2c(=O)n3cccc(C)c3nc2n(CCCOC)c1=NC(=O)c1cccnc1 | 2.4* | x | x | -1.3 | x | x | -23 | -27
CCOc1ccc2noc3c2c1C(=O)c1ccccc1-3 | 397* | 0 | -61 | -9.6* | -1 | 4 | 3216* | 2874*
CCC1(C(=O)OC)NC(c2ccccc2OC)C2C(=O)N(C)C(=O)C21 (stereo not drawn) | 1.1 | 0 | -5 | 0.016 | -10 | -4 | x | x
COc1ccc(C2=NO[C@@H]3C(=O)N(C4CCCCC4)C(=O)[C@H]23)cc1OC | 18* | -2 | -22 | 0.041 | -4 | -2 | -10 | -28
O=C(COC(=O)c1ccc(S(=O)(=O)Nc2ccccc2)cc1)NCCN1C(=O)CSC1=O | -0.52 | 0 | -26 | -1 | 1 | -9 | x | x
O=c1/c(=C/c2ccccn2)sc2nc3ccccc3n12 | 0.25 | 1 | -20 | -0.49 | -2 | -2 | x | x
Cc1ccc(/C=c2\s/c(=C(/C#N)C(=O)N3CCCC3)n(Cc3ccco3)c2=O)s1 | 3* | -1 | 15 | -0.088 | 2 | -5 | 2 | 3.2
CN(C)CCNc1nc2c(c(=O)[nH]c(=O)n2C)n1CC(O)COc1ccc(Cl)cc1Cl (stereo not drawn) | 4.2* | -1 | 12 | 0.016 | 10 | 1 | -7.6 | -24
CCOC(=O)N1CCN(c2cc3[nH]c(=S)[nH]c3cc2F)CC1 | -0.14 | 1 | x | 0.57 | -8 | 2 | x | x
Cc1cc(C)c(S(=O)(=O)N2CCN(C)CC2)c(C)c1 | -0.049 | -1 | -15 | -0.32 | -2 | 7 | x | x
COc1cccc(C(=O)OCc2ccccc2C#N)c1O | -2.2* | 0 | 2 | 0.4 | -6 | -10 | -27* | -79*
Oc1ccc(-c2nc3ccccn3c2NCc2ccc3c(c2)OCO3)cc1 | 4* | 0 | -2 | -2.6 | -3 | -1 | -4.7 | -23
Cc1cccc(S(=O)(=O)C(C#N)c2nc3ccccc3nc2N2CCCC2)c1 (stereo not drawn) | 6* | -2 | 0 | 0.3 | -3 | -4 | -3 | -11
O=C(Nc1nnc(-c2ccccc2)o1)c1nc2ccccc2s1 | 1.5 | 1 | 20 | 0.078 | -5 | 4 | x | x
CC1CN(c2nc3ccccc3nc2C(C#N)C(=O)NCc2ccc3c(c2)OCO3)CC(C)O1 (stereo not drawn) | 9.8* | -1 | 1 | -0.54 | -2 | 3 | x | x
SMILES | M1 ag | S1P3 ag | S1P1 ag pot | M1 antagonist | Jurkat viability | JNK3 blocker | M1 agonist conf | M4 agonist ctr
CSc1ccc(C2C(C#N)=C(N)Oc3c2ccc(=O)c2c(C)oc(C)c32)cc1 (stereo not drawn) | 7.2* | 0 | 8 | 0.55 | -6 | 0 | 15 | -18
CC(C)Nc1nc(SCC(=O)Nc2ccccc2)nc(N2CCOCC2)n1 | -1.5 | 0 | -25 | 0.66 | 1 | -3 | x | x
COc1ccc(CCNc2oc(-c3ccccc3OC)nc2C#N)cc1OC | 3.6* | 0 | -40 | 0.35 | -2 | 5 | -22 | -74*
CN1CC2=Cc3ccccc3OC23Oc2ccccc2C=C3C1 | -0.49 | -1 | 28 | -0.69 | 9 | 8 | x | x
Cc1ccc(C)c(OCCCC(=O)O)c1 | 0.07 | 0 | -8 | 1.6 | -3 | 4 | x | x
CCOC(=O)C1CCCN(C(=O)Cc2c(C(=O)O)[nH]c3ccccc23)C1 (stereo not drawn) | 4.6* | x | x | 0.81 | x | x | 41 | -24
CCCn1c(C2CC(=O)N(c3cc(OC)ccc3OC)C2)nc2ccccc21 (stereo not drawn) | 3.7* | 0 | 10 | -0.24 | -2 | -1 | -14 | -56
COCCNC(=O)c1c(N)n(CCC2=CCCCC2)c2nc3ccccc3nc12 | 6.2* | 4 | -54 | 0.78 | x | 9 | 5.8 | -8.2
Cc1nnc(SCC(=O)N2c3ccccc3Sc3ccccc32)n1N | 3.2 | 2 | -5 | 0 | 1 | -1 | x | x
O=C(C1CCCCC1)N(Cc1nc2sc3c(c2c(=O)[nH]1)CCCC3)Cc1cccs1 | -0.25 | -1 | 15 | -1.7 | 2 | -2 | x | x
Cc1cc(C)c2ccc(C)[n+]([O-])c2c1O | -0.3 | -1 | 6 | 0.91 | -5 | -1 | x | x
CN1CCN(C(=O)CCCOc2ccc(Cl)cc2Cl)CC1 | -0.18 | -2 | 1 | 0.046 | 7 | -4 | x | x
CC1CCc2nc(NC(=O)CN3CCN(c4ccccc4)CC3)sc2C1 (stereo not drawn) | -0.029 | 0 | 0 | -0.039 | -8 | 1 | x | x
CCCS(=O)(=O)N1CCCC(C(=O)N2CCN(C(=O)OCC)CC2)C1 (stereo not drawn) | -0.061 | 0 | -16 | 0.018 | 2 | -1 | x | x
CN1CCN(Cc2ccc(OCc3ccccc3)cc2)CC1 | -1.2 | 0 | -18 | -1.1 | -2 | 0 | x | x
CCOC(=O)c1nnn(-c2nonc2-n2cccc2)c1C | -0.077 | -1 | x | 0.05 | 2 | -3 | x | x
